The source made the active and inactive calls. The rule behind the calls is not given here.
Assays:
Plasmodium falciparum [1] = assay: Antiplasmodial activity against chloroquine-sensitive ring stage Plasmodium falciparum 3D7 infected in human red blood cells after 48 hrs; type: functional, organism-based; settings: 3D7, 48 h
Plasmodium falciparum [2] = assay: Antiplasmodial activity against chloroquine and pyrimethamine-resistant ring stage Plasmodium falciparum V1/S infected in human red blood cells after 48 hrs; type: functional, organism-based
Plasmodium falciparum [3] = assay: Antiplasmodial activity against chloroquine-sensitive, mefloquine-resistant ring stage Plasmodium falciparum D6 infected in human red blood cells after 48 hrs; type: functional, organism-based; settings: D6, 48 h
Vero = assay: Cytotoxicity against african green monkey Vero cells after 48 hrs by MTT assay; type: cell-based; settings: Chlorocebus sabaeus
Method in brief: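 Vero monkey kidney cells in DMEM with 10% FBS at 37 C, 7% CO2; seeded 15000 cells/well and adhered overnight. Log dilutions from 30 mg/mL DMSO stock, 48 h exposure. MTT at 0.5 mg/mL final for 2 h; formazan dissolved in 95% ethanol, read at 570 nm. Viability relative to DMSO-medium wells; IC50 from concentration–viability curve; doxorubicin as standard.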

[4] = Selectivity index, ratio of IC50 for african green monkey Vero cells to IC50 for chloroquine-resistant ring stage Plasmodium falciparum W2; type: toxicity, cell-based; settings: read-out: Ratio IC50
Method in brief: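 Vero IC50 divided by W2 IC50. Vero: 15000 cells/well adhered overnight, then log dilutions from 30 mg/mL DMSO stock for 48 h. MTT 0.5 mg/mL final for 2 h at 37 C, formazan dissolved in 95% ethanol, A570 read against DMSO vehicle as 100% viability. W2: 48 h YOYO-1 flow-cytometric growth assay in human erythrocytes.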

Plasmodium falciparum [5] = assay: Resistance index, ratio of IC50 for chloroquine-resistant ring stage Plasmodium falciparum W2 to IC50 for chloroquine-sensitive ring stage Plasmodium falciparum 3D7; type: functional
Method in brief: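 W2 IC50 divided by 3D7 IC50. Both were measured by 48 h YOYO-1 flow-cytometric growth assay on sorbitol-synchronised 1% ring-stage cultures in human erythrocytes at 37 C under 3% O2.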

Plasmodium berghei = assay: Antiplasmodial activity against GFP-expressing liver stage Plasmodium berghei sporozoites infected in human Huh-7 cells at 5 uM by fluorescence activated cell sorting based method; type: functional, organism-based
Method in brief: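 Huh7 human hepatoma cells infected with GFP-expressing P. berghei sporozoites, compound at 5 μM. Read-out by FACS: invasion as % GFP-positive cells 2 h after sporozoite addition; development as GFP fluorescence intensity of positive cells at 48 h. Cells trypsinized for 5 min at 37 C, then resuspended in 2% FCS/PBS before analysis.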

[6] = Drug uptake in Plasmodium falciparum infected in human erythrocyte nucleus at 5 uM after 3 hrs by fluorescence microscopy; type: ADME, cell-based
Method in brief: (§1)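 Human erythrocyte P. falciparum culture at 1.9% parasitemia, given 5 μM compound or DMSO solvent control for 3 h at room temperature in the dark. Washed gently with PBS, placed on poly-Lys-coated coverslips and imaged directly by phase contrast and fluorescence microscopy, 100× oil objective.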

[7] = Drug uptake in Plasmodium falciparum infected in human erythrocyte food vacuoles at 5 uM after 3 hrs by fluorescence microscopy; type: ADME, cell-based; method in brief: as §1
Nucleic Acid [8] = assay: Binding affinity to s(GATCCTAGGATC)2-DNA by UV-visible spectrophotometry; type: nucleic-acid assay
Heme = assay: Binding affinity to heme by UV-visible titration
Method in brief: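 Hematin monomer (FPIX-OH, 10 μM) in pH 5.5 HEPES-buffered 40% DMSO v/v at 25 C, titrated with ligand from 100 μM solution until above hematin concentration. Stirred 1 min per addition; spectra 230–500 nm, Soret change at 402 nm. Absorbance dilution-corrected, nonlinear fit for Kd; Kass calculated from Kd.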

[9] = Inhibition of Plasmodium falciparum falcipain 2
[10] = Inhibition of Plasmodium falciparum falcipain 3
[11] = Inhibition of hematin assessed as quenching fluorescence intensity at 1:1 drug-hematin ratio by UV-visible titration; type: functional; settings: dose or concentration not given here
Nucleic Acid [12] = assay: Binding affinity to DNA assessed as quenching fluorescence intensity by UV-visible spectrophotometry; type: nucleic-acid assay
Nucleic Acid [13] = assay: Binding affinity to s(GATCCTAGGATC)2-DNA by fluorescence spectroscopy; type: nucleic-acid assay
Method in brief: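 Buffer 0.01 M phosphate pH 7.4, 0.1 M NaCl, 25.0 C, 1 cm quartz cuvettes. Fluorescence: excitation 339 nm, emission 450–500 nm. Dilution-corrected intensity change fitted to single-site binding for Kd; Kass taken as 1/Kd.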

| Structure (SMILES) | IC50 (Plasmodium falciparum [1]) [nM] | IC50 (Plasmodium falciparum [2]) [nM] | IC50 (Plasmodium falciparum [3]) [nM] | IC50 (Vero) [nM] | selectivity ratio [4] | Ratio IC50 (Plasmodium falciparum [5]) | Activity (Plasmodium berghei) | Drug uptake [6] | Drug uptake [7] | Ka (Nucleic Acid [8]) [×10⁶ /M] | Ka (Heme) [×10⁶ /M] | IC50 [9] [nM] | IC50 [10] [nM] | inhibition [11] [%] | Activity (Nucleic Acid [12]) [%] | Ka (Nucleic Acid [13]) [×10⁶ /M] |
| --- | --- | --- | --- | --- | --- | --- | --- | --- | --- | --- | --- | --- | --- | --- | --- | --- |
| C[n+]1c2ccccc2cc2[n-]c3ccccc3c21.Cl [CRYPTOLEPINE HYDROCHLORIDE] | 424 | 259 | 222 | 1050 | 1.4 | 2.9 | inactive | Active | Active | 0.25 | 0.045 | 38000 | > 50000 |  |  |  |
| C[n+]1c2ccccc2c(NC2CCNCC2)c2[nH]c3ccccc3c21.[Cl-] | 23 | 60 | 59 | 62000 | 1410 | 0.7 | inactive | Active | Active |  | 0.154 | 6390 | 7900 | 60 | 20 | 0.74 |
